Measurements from ChEMBL document CHEMBL1926579, “N-Aryl-2-phenyl-2,3-dihydro-imidazo[1,2-b]pyrazole-1-carboxamides 7-substituted strongly inhibiting both fMLP-OMe- and IL-8-induced human neutrophil chemotaxis” (Eur J Med Chem, 2012).
Calls of active or inactive are those of the source. The calls are words filed in the database; no cut-off is given here.

Experiments:
[1] = Antiinflammatory activity in human neutrophils assessed as inhibition of fMLP-OMe-induced chemotaxis preincubated for 10 mins; format: functional, cell-based; conditions: Neutrophil
Summary of the method: (§1)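 Neutrophils from healthy donors' blood, isolated by dextran sedimentation, Ficoll–Paque centrifugation and hypotonic red-cell lysis, held in KRPG pH 7.4 at room temperature. Cells preincubated with compound 10 min. 48-well microchemotaxis chamber; compound in the upper compartment at 10^-12 to 10^-6 M in KRPG with 1 mg/mL BSA. Attractant in the lower compartment: fMLP-OMe 10 nM or CXCL8/IL8 1 nM.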

[2] = Antiinflammatory activity in human neutrophils assessed as inhibition of IL8-induced chemotaxis preincubated for 10 mins; format: functional, cell-based; conditions: Neutrophil; summary of the method: as §1
Homo sapiens [3] = organism: Homo sapiens; experiment: Induction of Akt phosphorylation in IL8-stimulated human neutrophils
Homo sapiens [4] = organism: Homo sapiens; experiment: Induction of Akt phosphorylation in fMLP-OMe-stimulated human neutrophils

| SMILES | IC50 [1] [µM] | IC50 [2] [µM] | Activity (Homo sapiens [3]) | Activity (Homo sapiens [4]) |
| --- | --- | --- | --- | --- |
| O=C(c1cnn2c1N(C(=O)Nc1ccccc1)C(c1ccccc1)C2)N1CCCCC1 (stereo not drawn) | 0.98 | > 1 |  |  |
| O=C(Nc1ccc(F)cc1)N1c2ccnn2CC1c1ccccc1 (stereo not drawn) | 0.095 | > 1 |  |  |
| NC(=O)c1cnn2c1N(C(=O)Nc1ccccc1F)C(c1ccccc1)C2 (stereo not drawn) | > 1 | 0.0062 |  |  |
| O=C(NC1CC1)c1cnn2c1N(C(=O)Nc1cccc(F)c1)C(c1ccccc1)C2 (stereo not drawn) | 0.138 | > 1 |  |  |
| NC(=O)c1cnn2c1N(C(=O)Nc1cccc3ccccc13)C(c1ccccc1)C2 (stereo not drawn) | 0.11 | > 1 |  |  |
| CCOC(=O)c1cnn2c1N(C(=O)Nc1ccccc1F)C(c1ccccc1)C2 (stereo not drawn) | 0.116 | 0.0075 |  |  |
| CCOC(=O)c1cnn2c1N(C(=O)Nc1ccccc1)C(c1ccccc1)C2 (stereo not drawn) | 0.098 | > 1 |  |  |
| CCOC(=O)c1cnn2c1N(C(=O)Nc1cccc3ccccc13)C(c1ccccc1)C2 (stereo not drawn) | 0.0138 | 0.206 |  |  |
| O=C(Nc1cccc2ccccc12)N1c2ccnn2CC1c1ccccc1 (stereo not drawn) | > 1 | > 1 |  |  |
| O=C(NC1CC1)c1cnn2c1N(C(=O)Nc1ccccc1)C(c1ccccc1)C2 (stereo not drawn) | 0.123 | 0.0132 |  |  |

The next molecules have a lower IC50 [1] than those just listed; values first:

| IC50 [1] [µM] | IC50 [2] [µM] | Activity (Homo sapiens [3]) | Activity (Homo sapiens [4]) | SMILES |
| --- | --- | --- | --- | --- |
| 0.0121 | > 1 |  |  | O=C(Nc1cccc(F)c1)N1c2ccnn2CC1c1ccccc1 (stereo not drawn) |
| 0.0114 | 0.484 |  |  | NC(=O)c1cnn2c1N(C(=O)Nc1ccc(F)cc1)C(c1ccccc1)C2 (stereo not drawn) |
| 0.0103 | > 1 |  |  | CCOC(=O)c1cnn2c1N(C(=O)Nc1ccc(F)cc1)C(c1ccccc1)C2 (stereo not drawn) |
| 0.0092 | 0.111 |  |  | CCOC(=O)c1cnn2c1N(C(=O)Nc1cccc(F)c1)C(c1ccccc1)C2 (stereo not drawn) |
| 0.0055 | 0.0012 |  |  | O=C(c1cnn2c1N(C(=O)Nc1cccc(F)c1)C(c1ccccc1)C2)N1CCCCC1 (stereo not drawn) |
| 0.0054 | > 1 |  |  | O=C(Nc1ccccc1F)N1c2ccnn2CC1c1ccccc1 (stereo not drawn) |
| 0.0048 | > 1 |  |  | O=C(Nc1ccccc1)N1c2ccnn2CC1c1ccccc1 (stereo not drawn) |
| 0.0039 | 0.0012 | inactive | inactive | NC(=O)c1cnn2c1N(C(=O)Nc1cccc(F)c1)C(c1ccccc1)C2 (stereo not drawn) |
